Experimental data from different studies.
Lines come from different studies, so protocols differ.

`O=C(/C=C/c1cn(Cc2cn(-c3ccnc4cc(Cl)ccc34)nn2)c2ccccc12)c1ccc(F)cc1` gave an inhibition of 15.8% (Plasmodium falciparum; parasite growth, SYBR Green; 3D7; 5 µM, blood stage).
`O=C1C(NCCc2ccc(O)cc2)=CC2=NCCc3c[nH]c1c32` gave an IC50 of 291 nM (Plasmodium falciparum; parasite growth, SYBR Green; DD2; blood stage).
With `O=C(/C=C/c1cn(Cc2cn(-c3ccnc4cc(Cl)ccc34)nn2)c2ccccc12)c1ccc(Cl)cc1Cl` the inhibition was 4.87% (Plasmodium falciparum; parasite growth, SYBR Green; 3D7; 5 µM, blood stage).
With `CCOC(Cn1nc(/C=C/C(=O)N2CCC(OC)CC2)c2cnc(NC)nc21)OCC` the EC50 was greater than 30000 nM (FLO-1; cell growth or viability, resazurin; 5 days).
`C=C(F)C(=O)N1CCN(c2nc(OC[C@@H]3CCCN3C)nc3c2CCN(c2cccc4cccc(Cl)c24)C3)C[C@@H]1CC#N` has an IC50 of 107 nM (KYSE-410; cell growth or viability, ATP luminescence; 3D culture).
For `O=C1C=C2NCCc3c[nH]c(c32)C1=O`, the IC50 was 25000 nM (Plasmodium falciparum; parasite growth, SYBR Green; W2; blood stage).
`O=C(NO)c1ccc(CNc2nc3cccc(-c4ccc5c(c4)OCO5)n3n2)cc1` gave a GI50 of 630 nM (COLO 205; cell growth or viability, SRB).
`COc1cccc(C(=O)/C=C/c2cn(Cc3cn(-c4ccnc5cc(Cl)ccc45)nn3)c3ccccc23)c1` has an inhibition of 2.88% (Plasmodium falciparum; parasite growth, SYBR Green; 3D7; 5 µM, blood stage).
For `Cn1cc2c3c1C(=O)C(NCCc1ccc(O)cc1)=CC3=[N+](C)CC2`, the IC50 was 48.4 nM (Plasmodium falciparum; parasite growth, SYBR Green; DD2; blood stage).
With `CNc1ncc2c(/C=C/C(=O)N3CCC(OC)CC3)nn(CC3CCCO3)c2n1` (stereo not drawn) the EC50 was greater than 30000 nM (FLO-1; cell growth or viability, resazurin; 5 days).
The inhibition of `COc1ccc(C(=O)/C=C/c2cn(Cc3cn(-c4ccnc5cc(Cl)ccc45)nn3)c3ccccc23)cc1OC` is reported as -4% (Plasmodium falciparum; parasite growth, SYBR Green; 3D7; 5 µM, blood stage).
For `CNc1ncc2c(/C=C/C(=O)N3CCC(OC)CC3)nn(Cc3ccc(OC)cc3)c2n1`, the EC50 was 1130 nM (FLO-1; cell growth or viability, resazurin; 5 days).
For `C=CC(=O)NC1CCN(c2ncc3ncnc(Nc4ccc(Oc5ccc6c(c5)ncn6C)c(C)c4)c3n2)CC1`, the EC50 was 35.2 nM (MDA-MB-453; cell growth or viability).
The inhibition of `O=C(/C=C/c1cn(Cc2cn(-c3ccnc4cc(Cl)ccc34)nn2)c2ccccc12)c1cccc([N+](=O)[O-])c1` is reported as 36% (Plasmodium falciparum; parasite growth, SYBR Green; 3D7; 10 µM, blood stage).
The EC50 of `CC1CCN(C(=O)/C=C/c2nn(CC3CCCC3)c3ncnc(N)c23)CC1` is reported as greater than 30000 nM (FLO-1; cell growth or viability, resazurin; 5 days).
